Calls of active or inactive are those of the source. The rule behind the calls is not given here.
Experiments:
Mus musculus [1] = test: Anticonvulsant activity in CF-1 mouse model of maximal electroshock-induced seizure assessed as suppression of tonic hind limb extension at 30 mg/kg, ip measured at 0.5 hrs post dose; assay type: functional, organism-based
Method in brief: (§1)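 Mice dosed i.p. and given maximal electroshock at 50 mA. Read-out is protection, reported as number protected / number tested at 0.25, 0.5, 1 and 4 h after dosing.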

Mus musculus [2] = test: Anticonvulsant activity in CF-1 mouse model of maximal electroshock-induced seizure assessed as suppression of tonic hind limb extension at 100 mg/kg, ip measured at 0.5 hrs post dose; assay type: functional, organism-based; method in brief: as §1
Mus musculus [3] = test: Anticonvulsant activity in CF-1 mouse model of maximal electroshock-induced seizure assessed as suppression of tonic hind limb extension at 300 mg/kg, ip measured at 0.5 hrs post dose; assay type: functional, organism-based; method in brief: as §1
[4] = Neurotoxicity in CF-1 mouse at 30 mg/kg, ip measured after 0.5 hrs by rotarod test; assay type: toxicity, organism-based; settings: in vivo
Method in brief: (§2)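 Mice dosed i.p. were placed on a 1 in. knurled rod turning at 6 rpm. Toxicity was scored as failure to keep balance for at least 1 min, i.e. falling off three or more times. Results are reported as animals showing toxicity / animals tested at each time point.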

[5] = Neurotoxicity in CF-1 mouse at 100 mg/kg, ip measured after 0.5 hrs by rotarod test; assay type: toxicity, organism-based; settings: in vivo; method in brief: as §2
Mus musculus [6] = test: Anticonvulsant activity in CF-1 mouse assessed as protection against 44 mA current-induced seizure at 30 mg/kg, ip after 0.5 hrs by 6 Hz psychomotor test; assay type: functional, organism-based
Method in brief: (§3)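 Mice dosed i.p. (30, 100, 300 mg/kg; one line at 120 mg/kg read at 15 min). Corneal stimulation at 6 Hz, 44 mA for 3 s from a constant-current device induces a psychomotor seizure with stunned posture, forelimb automatisms, clonus, vibrissae twitching and Straub tail. Scored as number of animals protected / number tested (4 per group) at 0.5 and 2 h.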

Mus musculus [7] = test: Anticonvulsant activity in CF-1 mouse assessed as protection against 44 mA current-induced seizure at 30 mg/kg, ip after 2 hrs by 6 Hz psychomotor test; assay type: functional, organism-based; method in brief: as §3
Mus musculus [8] = test: Anticonvulsant activity in CF-1 mouse assessed as protection against 44 mA current-induced seizure at 100 mg/kg, ip after 2 hrs by 6 Hz psychomotor test; assay type: functional, organism-based; method in brief: as §3
Mus musculus [9] = test: Anticonvulsant activity in CF-1 mouse assessed as protection against 44 mA current-induced seizure at 300 mg/kg, ip after 2 hrs by 6 Hz psychomotor test; assay type: functional, organism-based; method in brief: as §3
Mus musculus [10] = test: Anticonvulsant activity in CF-1 mouse model of maximal electroshock-induced seizure assessed as suppression of tonic hind limb extension at 30 mg/kg, ip measured at 2 hrs post dose; assay type: functional, organism-based
Mus musculus [11] = test: Anticonvulsant activity in CF-1 mouse model of maximal electroshock-induced seizure assessed as suppression of tonic hind limb extension at 100 mg/kg, ip measured at 2 hrs post dose; assay type: functional, organism-based
[12] = Neurotoxicity in CF-1 mouse at 30 mg/kg, ip measured after 2 hrs by rotarod test; assay type: toxicity, organism-based; settings: in vivo; method in brief: as §2
[13] = Neurotoxicity in CF-1 mouse at 100 mg/kg, ip measured after 2 hrs by rotarod test; assay type: toxicity, organism-based; settings: in vivo; method in brief: as §2
[14] = Neurotoxicity in CF-1 mouse at 300 mg/kg, ip measured after 2 hrs by rotarod test; assay type: toxicity, organism-based; settings: in vivo; method in brief: as §2
[15] = Neurotoxicity in Sprague-Dawley rat at 30 mg/kg, po measured after 4 hrs by rotarod test; assay type: toxicity, organism-based; settings: in vivo
Method in brief: (§4)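 Rat neurotoxicity after i.p. or p.o. dosing was scored as animals impaired / animals tested at each time point. For p.o. dosing, TD50 was obtained by probit analysis.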

[16] = Neurotoxicity in Sprague-Dawley rat at 30 mg/kg, po measured after 2 hrs by rotarod test; assay type: toxicity, organism-based; settings: in vivo; method in brief: as §4
Mus musculus [17] = test: Anticonvulsant activity in CF-1 mouse model of maximal electroshock-induced seizure assessed as suppression of tonic hind limb extension at 100 mg/kg, ip measured at 1 hr post dose; assay type: functional, organism-based; method in brief: as §1
Mus musculus [18] = test: Anticonvulsant activity in CF-1 mouse model of maximal electroshock-induced seizure assessed as suppression of tonic hind limb extension at 30 mg/kg, ip measured at 4 hrs post dose; assay type: functional, organism-based; method in brief: as §1
Mus musculus [19] = test: Anticonvulsant activity in CF-1 mouse model of maximal electroshock-induced seizure assessed as suppression of tonic hind limb extension at 100 mg/kg, ip measured at 4 hrs post dose; assay type: functional, organism-based; method in brief: as §1
Mus musculus [20] = test: Anticonvulsant activity in CF-1 mouse model of maximal electroshock-induced seizure assessed as suppression of tonic hind limb extension at 300 mg/kg, ip measured at 4 hrs post dose; assay type: functional, organism-based; method in brief: as §1
Mus musculus [21] = test: Anticonvulsant activity in CF-1 mouse model of subcutaneous pentylenetetrazole-induced seizure assessed as reduction in convulsions at 30 mg/kg, ip measured at 0.5 hrs post dose; assay type: functional, organism-based
Method in brief: (§5)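 Mice dosed i.p., then given pentylenetetrazole 85 mg/kg in 0.9% NaCl s.c. into the posterior midline of the neck. Seizures watched for at least 30 min. Scored as protected / tested at 0.5 and 4 h.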

Mus musculus [22] = test: Anticonvulsant activity in CF-1 mouse model of subcutaneous pentylenetetrazole-induced seizure assessed as reduction in convulsions at 100 mg/kg, ip measured at 0.5 hrs post dose; assay type: functional, organism-based; method in brief: as §5
Mus musculus [23] = test: Anticonvulsant activity in CF-1 mouse model of subcutaneous pentylenetetrazole-induced seizure assessed as reduction in convulsions at 300 mg/kg, ip measured at 0.5 hrs post dose; assay type: functional, organism-based; method in brief: as §5
Mus musculus [24] = test: Anticonvulsant activity in CF-1 mouse model of subcutaneous pentylenetetrazole-induced seizure assessed as reduction in convulsions at 30 mg/kg, ip measured at 4 hrs post dose; assay type: functional, organism-based; method in brief: as §5
Mus musculus [25] = test: Anticonvulsant activity in CF-1 mouse model of subcutaneous pentylenetetrazole-induced seizure assessed as reduction in convulsions at 100 mg/kg, ip measured at 4 hrs post dose; assay type: functional, organism-based; method in brief: as §5
Mus musculus [26] = test: Anticonvulsant activity in CF-1 mouse model of subcutaneous pentylenetetrazole-induced seizure assessed as reduction in convulsions at 300 mg/kg, ip measured at 4 hrs post dose; assay type: functional, organism-based; method in brief: as §5
[27] = Neurotoxicity in CF-1 mouse at 300 mg/kg, ip measured after 0.5 hrs by rotarod test; assay type: toxicity, organism-based; settings: in vivo; method in brief: as §2
[28] = Neurotoxicity in CF-1 mouse at 100 mg/kg, ip measured after 1 hr by rotarod test; assay type: toxicity, organism-based; settings: in vivo; method in brief: as §2
[29] = Neurotoxicity in CF-1 mouse at 30 mg/kg, ip measured after 4 hrs by rotarod test; assay type: toxicity, organism-based; settings: in vivo; method in brief: as §2
[30] = Neurotoxicity in CF-1 mouse at 100 mg/kg, ip measured after 4 hrs by rotarod test; assay type: toxicity, organism-based; settings: in vivo; method in brief: as §2
[31] = Neurotoxicity in CF-1 mouse at 300 mg/kg, ip measured after 4 hrs by rotarod test; assay type: toxicity, organism-based; settings: in vivo; method in brief: as §2
Rattus norvegicus [32] = test: Anticonvulsant activity in Sprague-Dawley rat model of maximal electroshock-induced seizure assessed as suppression of tonic hind limb extension at 30 mg/kg, po measured at 0.25 hrs post dose; assay type: functional, organism-based
Method in brief: (§6)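 Rats given 30 mg/kg p.o. and tested by maximal electroshock at 150 mA. Scored as number protected / number tested (4 per group) at 0.25, 0.5, 1, 2 and 4 h after dosing.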

Rattus norvegicus [33] = test: Anticonvulsant activity in Sprague-Dawley rat model of maximal electroshock-induced seizure assessed as suppression of tonic hind limb extension at 30 mg/kg, po measured at 0.5 hrs post dose; assay type: functional, organism-based; method in brief: as §6
Rattus norvegicus [34] = test: Anticonvulsant activity in Sprague-Dawley rat model of maximal electroshock-induced seizure assessed as suppression of tonic hind limb extension at 30 mg/kg, po measured at 1 hr post dose; assay type: functional, organism-based; method in brief: as §6
Rattus norvegicus [35] = test: Anticonvulsant activity in Sprague-Dawley rat model of maximal electroshock-induced seizure assessed as suppression of tonic hind limb extension at 30 mg/kg, po measured at 2 hrs post dose; assay type: functional, organism-based; method in brief: as §6
[36] = Neurotoxicity in Sprague-Dawley rat at 30 mg/kg, po measured after 0.25 hrs by rotarod test; assay type: toxicity, organism-based; settings: in vivo; method in brief: as §4
[37] = Neurotoxicity in Sprague-Dawley rat at 30 mg/kg, po measured after 0.5 hrs by rotarod test; assay type: toxicity, organism-based; settings: in vivo; method in brief: as §4
[38] = Neurotoxicity in Sprague-Dawley rat at 30 mg/kg, po measured after 1 hr by rotarod test; assay type: toxicity, organism-based; settings: in vivo; method in brief: as §4
Mus musculus [39] = test: Anticonvulsant activity in ip dosed CF-1 mouse model of subcutaneous pentylenetetrazole-induced seizure assessed as reduction in convulsions; assay type: functional
Method in brief: (§7)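 Mice given test compound i.p.; pentylenetetrazole 85 mg kg⁻¹ in 0.9% NaCl injected subcutaneously into posterior midline of neck. Seizures observed for at least 30 min. Protected = no fore and/or hind limb clonus, jaw chomping or vibrissae twitching (3 to 5 s). Screening doses 30, 100, 300 mg kg⁻¹; read at 0.25, 0.5, 1.0, 4.0 h; scored as protected/tested.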

Mus musculus [40] = test: Anticonvulsant activity in ip dosed CF-1 mouse model of subcutaneous pentylenetetrazole-induced seizure assessed as time required for reduction in convulsions; assay type: functional; method in brief: as §7

Cc1cccc(OCC(=O)N[C@H]2CC[C@H](O)CC2)c1C
Activity (Mus musculus [1]): inactive | Activity (Mus musculus [2]): inactive | Activity (Mus musculus [3]): Active | Activity [4]: Non-Toxic | Activity [5]: Non-Toxic | Activity (Mus musculus [6]): inactive | Activity (Mus musculus [7]): inactive | Activity (Mus musculus [8]): inactive | Activity (Mus musculus [9]): Active | Activity (Mus musculus [10]): inactive | Activity (Mus musculus [11]): inactive | Activity [12]: Non-Toxic | Activity [13]: Non-Toxic | Activity [14]: Non-Toxic

Cc1cccc(C)c1OCC(=O)NCC(C)O (stereo not given)
Activity [15]: Non-Toxic | Activity [16]: Non-Toxic | Activity (Mus musculus [1]): inactive | Activity (Mus musculus [2]): inactive | Activity (Mus musculus [3]): Active | Activity (Mus musculus [17]): inactive | Activity (Mus musculus [18]): inactive | Activity (Mus musculus [19]): inactive | Activity (Mus musculus [20]): inactive | Activity (Mus musculus [21]): inactive | Activity (Mus musculus [22]): inactive | Activity (Mus musculus [23]): inactive | Activity (Mus musculus [24]): inactive | Activity (Mus musculus [25]): inactive | Activity (Mus musculus [26]): inactive | Activity [4]: Non-Toxic | Activity [5]: Non-Toxic | Activity [27]: Toxic | Activity [28]: Non-Toxic | Activity [29]: Non-Toxic | Activity [30]: Non-Toxic | Activity [31]: Non-Toxic | Activity (Rattus norvegicus [32]): inactive | Activity (Rattus norvegicus [33]): inactive | Activity (Rattus norvegicus [34]): inactive | Activity (Rattus norvegicus [35]): inactive | Activity [36]: Non-Toxic | Activity [37]: Non-Toxic | Activity [38]: Non-Toxic

CC(=O)[C@H]1CC[C@H]2[C@@H]3CC[C@H]4C[C@H](O)CC[C@]4(C)[C@H]3CC[C@]12C [BREXANOLONE]
ED50 (Mus musculus [39]): 13.7 mg/kg | Time (Mus musculus [40]): 0.17 h
